In ChEMBL document CHEMBL4304748, “Design, Synthesis, and Biological Evaluation of a New Series of Carvedilol Derivatives That Protect Sensory Hair Cells from Aminoglycoside-Induced Damage by Blocking the Mechanoelectrical Transducer Channel” (J Med Chem, 2019):
pEC50, pKd: −log10 of the molar value. Activity calls are given as the source filed them. The rule behind the calls is not given here.

Tests used:
[1] = Solubility of the compound; assay type: physicochemical
Mus musculus [2] = species: Mus musculus; experiment: Inhibition of MET in CD-1 mouse outer hair cells assessed as reduction in MET currents at 3 to 10 uM measured at -160 mV to +96 mV membrane potential by patch clamp assay
Mus musculus [3] = species: Mus musculus; experiment: (§1) Otoprotective activity against gentamicin-induced outer hair cell death in CD-1 mouse cochlea at 10 uM after 48 hrs by TRITC-phalloidin staining-based microscopic analysis relative to control; assay type: functional
How it was run: (§2)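 Mouse cochlear cultures coincubated for 48 h with 5 μM gentamicin plus compound (5, 10 or 20 μM). OHCs counted in a 300 μm long segment of the mid-basal cochlea. Counts compared with 0.5% DMSO control and with gentamicin + 0.5% DMSO cultures.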

Danio rerio [4] = species: Danio rerio; experiment: Otoprotective activity against gentamicin-induced neuromast hair cell death in 4 days post fertilized AB zebrafish larvae assessed as increase in hair cell survival incubated for 6 hrs by inverted microscopic method; assay type: functional, organism-based
[5] = Cytotoxicity in CD-1 mouse cochlea assessed as induction of cell death in inner hair cell at >=30 uM after 48 hrs by confocal microscopic analysis; assay type: toxicity, tissue-based
How it was run: (§3)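 Mouse cochlear cultures exposed for 48 h to compound, either alone or with 5 μM gentamicin. Controls received 0.5% DMSO, or 5 μM gentamicin + 0.5% DMSO. Hair cell survival counted in a 300 μm segment of the mid-basal region. Confocal imaging used to assess IHC and OHC stereociliary bundle morphology.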

[6] = (§4) Otoprotective activity against gentamicin-induced outer hair cell death in CD-1 mouse cochlea at 20 uM after 48 hrs by TRITC-phalloidin staining-based microscopic analysis relative to control; assay type: functional; how it was run: as §2
Mus musculus [7] = species: Mus musculus; experiment: Inhibition of MET channel in CD-1 mouse outer hair bundles assessed as time constant of inward current decline at 3 uM at holding potential of […] by patch clamp assay
How it was run: (§5)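 MET channels opened by steps from a holding potential of -84 mV, with 1 or 3 μM compound superfused. Currents averaged from 10 repetitions. The current decline was fitted with single exponentials to give time constants, and drug entry rates into hair cells were calculated from these.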

[8] = Cytotoxicity in CD-1 mouse cochlea assessed as disruption of hair bundle morphology in outer hair cell at 20 uM in presence of gentamicin after 48 hrs by confocal microscopic analysis; assay type: toxicity, tissue-based; how it was run: as §3
Mus musculus [9] = species: Mus musculus; details: CD-1, 10 uM
Mus musculus [10] = species: Mus musculus; details: CD-1, 10 uM; remark: listed apart in the source
[11] = Toxicity in 3 days post fertilized AB zebrafish larvae assessed as effect on larval movement at 100 uM incubated for 48 hrs; set-up: species or system Danio rerio; details: in vivo
How it was run: (§6)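 Zebrafish larvae at 3 dpf treated with compound at 30 or 100 μM for 48 h in three trials. Larvae scored for survival and for circulation, then startled and assayed for movement.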

[12] = Cytotoxicity in CD-1 mouse cochlea assessed as induction of cell death in outer hair cell at 10 to 20 uM after 48 hrs by confocal microscopic analysis; assay type: toxicity, tissue-based; how it was run: as §3
Mus musculus [13] = species: Mus musculus; experiment: Inhibition of MET channel in CD-1 mouse cochlea outer hair cells assessed as reduction in GTTR uptake at 100 uM preincubated for 5 mins followed by GTTR addition and measured after 24 mins by microscopic method
How it was run: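 Mouse cochlear cultures pre-incubated 5 min with 100 μM compound or 1% DMSO, then 0.2 μM gentamicin Texas Red (GTTR) added. GTTR fluorescence intensity measured in first-row OHCs, with 10 cells analysed from each of three separate experiments (N = 30).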

[14] = Binding affinity to MET in CD-1 mouse cochlear outer hair cells measured at +96 mV membrane potential by patch clamp assay
How it was run: (§7)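 MET currents recorded from OHCs before and during extracellular superfusion of compound at 1, 3 and 10 μM, over membrane potentials from -164 to +96 mV. Currents normalized to the peak control current at +96 mV for each cell. Dose–response curves built at each membrane potential and fitted with eq 1 to give K_D and Hill coefficient.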

[15] = Toxicity in 3 days post fertilized AB zebrafish larvae assessed as effect on blood circulation at 100 uM incubated for 48 hrs by inverted microscopic method; set-up: species or system Danio rerio; details: in vivo; how it was run: as §6
Mus musculus [16] = species: Mus musculus; details: CD-1, 1 to 10 uM
[17] = Cytotoxicity in CD-1 mouse cochlea assessed as induction of cell damage in inner hair cell at 20 uM after 48 hrs by confocal microscopic analysis; assay type: toxicity, tissue-based; how it was run: as §3
Klebsiella pneumoniae [18] = experiment: Effect on gentamycin-induced antibacterial activity against Klebsiella pneumoniae at 11 uM incubated for 16 to 20 hrs by BacTiter-Glo assay; assay type: ADME, organism-based; details: in vivo
Pseudomonas aeruginosa [19] = experiment: Effect on gentamycin-induced antibacterial activity against Pseudomonas aeruginosa at 11 uM incubated for 16 to 20 hrs by BacTiter-Glo assay; assay type: ADME, organism-based; details: in vivo
[20] = Cytotoxicity in CD-1 mouse cochlea assessed as disruption of hair bundle morphology in inner hair cell at 20 uM in presence of gentamicin after 48 hrs by confocal microscopic analysis; assay type: toxicity, tissue-based; how it was run: as §3
[21] = Otoprotective activity against gentamicin-induced outer hair cell death in CD-1 mouse cochlea at 5 uM after 48 hrs by TRITC-phalloidin staining-based microscopic analysis relative to control; assay type: functional; how it was run: as §2
[22] = Cytotoxicity in CD-1 mouse cochlea assessed as induction of cell death in inner hair cell at >=30 uM in presence of gentamicin after 48 hrs by confocal microscopic analysis; assay type: toxicity, tissue-based; how it was run: as §3
Klebsiella pneumoniae [23] = experiment: Effect on gentamycin-induced antibacterial activity against Klebsiella pneumoniae at 2.2 uM incubated for 16 to 20 hrs by BacTiter-Glo assay; assay type: ADME, organism-based; details: in vivo
[24] = Binding affinity to MET in CD-1 mouse cochlear outer hair cells measured at +16 mV membrane potential by patch clamp assay; how it was run: as §7
[25] = Cytotoxicity in CD-1 mouse cochlea assessed as induction of cell damage in inner hair cell at 20 uM in presence of gentamicin after 48 hrs by confocal microscopic analysis; assay type: toxicity, tissue-based; how it was run: as §3
[26] = Toxicity in 3 days post fertilized AB zebrafish larvae assessed as reduction in larvae survival at 100 uM incubated for 48 hrs; set-up: species or system Danio rerio; details: in vivo; how it was run: as §6
Staphylococcus aureus [27] = experiment: Effect on gentamycin-induced antibacterial activity against Staphylococcus aureus at 2.2 uM incubated for 16 to 20 hrs by BacTiter-Glo assay; assay type: ADME, organism-based; details: in vivo
[28] = Binding affinity to MET in CD-1 mouse cochlear outer hair cells measured at -164 mV membrane potential by patch clamp assay; how it was run: as §7
[29] = Toxicity in 3 days post fertilized AB zebrafish larvae assessed as reduction in larvae survival at 30 uM incubated for 48 hrs; set-up: species or system Danio rerio; details: in vivo; how it was run: as §6
[30] = Cytotoxicity in CD-1 mouse cochlea assessed as induction of cell death in outer hair cell at >=30 uM after 48 hrs by confocal microscopic analysis; assay type: toxicity, tissue-based; how it was run: as §3
[31] = Cytotoxicity in CD-1 mouse cochlea assessed as disruption of hair bundle morphology in outer hair cell at 20 uM after 48 hrs by confocal microscopic analysis; assay type: toxicity, tissue-based; how it was run: as §3
[32] = as §1; assay type: functional; how it was run: as §2
Staphylococcus aureus [33] = experiment: Effect on gentamycin-induced antibacterial activity against Staphylococcus aureus at 11 uM incubated for 16 to 20 hrs by BacTiter-Glo assay; assay type: ADME, organism-based; details: in vivo
[34] = Toxicity in 3 days post fertilized AB zebrafish larvae assessed as effect on blood circulation at 30 uM incubated for 48 hrs by inverted microscopic method; set-up: species or system Danio rerio; details: in vivo; how it was run: as §6
Mus musculus [35] = species: Mus musculus; experiment: Inhibition of MET in CD-1 mouse cochlear outer hair cells assessed as reduction in MET currents at 1 to 10 uM measured at -164 mV membrane potential by patch clamp assay; how it was run: as §7
Mus musculus [36] = species: Mus musculus; details: CD-1, 1 to 10 uM; remark: listed apart in the source
Pseudomonas aeruginosa [37] = experiment: Effect on gentamycin-induced antibacterial activity against Pseudomonas aeruginosa at 2.2 uM incubated for 16 to 20 hrs by BacTiter-Glo assay; assay type: ADME, organism-based; details: in vivo
Mus musculus [38] = species: Mus musculus; experiment: Inhibition of MET channel in CD-1 mouse cochlea outer hair bundles assessed as time constant of inward current decline at 1 uM at holding potential of […] by patch clamp assay; how it was run: as §5
Danio rerio [39] = species: Danio rerio; experiment: Otoprotective activity against neomycin-induced neuromast hair cell death in 4 days post fertilized AB zebrafish larvae assessed as increase in hair cell survival incubated for 1 hr by inverted microscopic method; assay type: functional, organism-based
[40] = Cytotoxicity against CD-1 mouse cochlea assessed as induction of cell death in outer hair cell at >=30 uM after 48 hrs in presence of gentamicin by confocal microscopic analysis; assay type: toxicity, tissue-based; how it was run: as §3
[41] = Binding affinity to MET in CD-1 mouse cochlear outer hair cells measured at -84 mV membrane potential by patch clamp assay; how it was run: as §7
Mus musculus [42] = species: Mus musculus; details: CD-1, 10 uM; remark: listed apart in the source
[43] = Cytotoxicity in CD-1 mouse cochlea assessed as disruption of hair bundle morphology in inner hair cell at 20 uM after 48 hrs by confocal microscopic analysis; assay type: toxicity, tissue-based; how it was run: as §3
[44] = Cytotoxicity in CD-1 mouse cochlea assessed as induction of cell death in outer hair cell at 30 uM in presence of gentamicin after 48 hrs by confocal microscopic analysis; assay type: toxicity, tissue-based; how it was run: as §3
[45] = Cytotoxicity in CD-1 mouse cochlea assessed as disruption of hair bundle morphology in inner hair cell at 30 uM after 48 hrs by confocal microscopic analysis; assay type: toxicity, tissue-based; how it was run: as §3
Mus musculus [46] = species: Mus musculus; experiment: as §4; assay type: functional; how it was run: as §2
Mus musculus [47] = species: Mus musculus; experiment: Inhibition of MET in CD-1 mouse cochlea outer hair cells assessed as blockade of MET currents at 10 uM measured at -160 mV to +80 mV membrane potential by patch clamp assay relative to control
How it was run: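 OHC MET currents recorded before and during exposure to 10 μM compound. Fractional block taken as the current during exposure relative to the control current at each membrane potential.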

[48] = Cytotoxicity in CD-1 mouse cochlea assessed as disruption of hair bundle morphology in outer hair cell at 30 uM after 48 hrs by confocal microscopic analysis; assay type: toxicity, tissue-based; how it was run: as §3
Mus musculus [49] = species: Mus musculus; experiment: Inhibition of MET in CD-1 mouse cochlea outer hair cells assessed as reduction in MET currents at 1 to 10 uM measured at -150 mV to +100 mV membrane potential by patch clamp assay

COc1ccccc1OCCN(CCCOc1cccc2[nH]c3ccccc3c12)CCOc1ccccc1OC
solubility [1]: Insoluble | inhibition (Mus musculus [2]): inactive | Activity (Mus musculus [3]): inactive

COc1ccccc1OCCNCC(O)COc1cccc2[nH]c3ccccc3c12 (stereo not drawn) [CARVEDILOL]
pEC50 (Danio rerio [4]): 4.96 | Activity [5]: Toxic | Activity [6]: 100% | TIME (Mus musculus [7]): 2.67e-06 h | Activity [8]: Toxic | inhibition (Mus musculus [9]): Active | inhibition (Mus musculus [10]): Active | Activity [11]: Toxic | Activity [12]: Non-Toxic | inhibition (Mus musculus [13]): Active | pKd [14]: 5.82 | Activity [15]: Toxic | inhibition (Mus musculus [16]): Active | Activity [17]: Toxic | Activity (Klebsiella pneumoniae [18]): Non-Toxic | Activity (Pseudomonas aeruginosa [19]): Non-Toxic | Activity [20]: Toxic | Activity [21]: 54% | Activity [22]: Toxic | Activity (Klebsiella pneumoniae [23]): Non-Toxic | pKd [24]: 7.00 | Activity [25]: Toxic | Activity [26]: Toxic | Activity (Staphylococcus aureus [27]): Non-Toxic | pKd [28]: 5.20 | Activity [29]: Non-Toxic | Activity [30]: Toxic | Activity [31]: Toxic | Activity [32]: 100% | Activity (Staphylococcus aureus [33]): Non-Toxic | Activity [34]: Non-Toxic | inhibition (Mus musculus [35]): inactive | inhibition (Mus musculus [36]): inactive | Activity (Pseudomonas aeruginosa [37]): Non-Toxic | TIME (Mus musculus [38]): 5e-06 h | pEC50 (Danio rerio [39]): 5.61 | Activity [40]: Toxic | pKd [41]: 5.70 | inhibition (Mus musculus [42]): Active | Activity [43]: Toxic

COc1ccccc1OCCNCCCOc1cccc2[nH]c3ccccc3c12
Activity [44]: Non-Toxic | pEC50 (Danio rerio [4]): 4.97 | Activity [45]: Toxic | Activity (Mus musculus [46]): Active | inhibition (Mus musculus [47]): 100% | TIME (Mus musculus [7]): 1.67e-06 h | Activity [11]: Non-Toxic | inhibition (Mus musculus [13]): Active | pKd [14]: 5.77 | Activity [15]: Non-Toxic | Activity (Klebsiella pneumoniae [18]): Non-Toxic | Activity (Pseudomonas aeruginosa [19]): Non-Toxic | Activity [21]: 88% | Activity [48]: Toxic | Activity (Klebsiella pneumoniae [23]): Non-Toxic | pKd [24]: 6.00 | Activity [26]: Non-Toxic | Activity (Staphylococcus aureus [27]): Non-Toxic | pKd [28]: 5.34 | Activity [29]: Non-Toxic | Activity [30]: Toxic | Activity (Mus musculus [3]): Active | Activity (Staphylococcus aureus [33]): Non-Toxic | Activity [34]: Non-Toxic | inhibition (Mus musculus [35]): inactive | Activity (Pseudomonas aeruginosa [37]): Non-Toxic | TIME (Mus musculus [38]): 2.75e-06 h | pEC50 (Danio rerio [39]): 5.68 | pKd [41]: 5.62 | inhibition (Mus musculus [49]): Active
